# Measured values published in ChEMBL document CHEMBL3352380, “Development of benzo[d]oxazol-2(3H)-ones derivatives as novel inhibitors of Mycobacterium tuberculosis InhA” (Bioorg Med Chem, 2014).
# Tested on: Mycobacterium tuberculosis
# Assay: Antimicrobial activity against extensively drug-resistant Mycobacterium tuberculosis XDR-TB after 28 days by two-fold agar dilution method
# Assay type: functional
# Conditions: 672 h
# Method in brief: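 Two-fold serial dilutions in Middlebrook 7H11 agar with OADC supplement, final 50 to 0.78 µg/mL. Inoculum from fresh 7H11/OADC slants, adjusted to 1 mg/mL wet weight in 0.05% Tween 80 saline and diluted 10^-2 (~10^7 cfu/mL), spotted onto drug-containing agar tubes. Incubated at 37 °C; MIC is the lowest concentration inhibiting growth, read at 28 days.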
row,SMILES,MIC
1,O=C(Cn1c(=O)oc2cc(Cl)ccc21)Nc1ncc([N+](=O)[O-])s1,17.6 µM
2,O=C(Cn1c(=O)oc2ccccc21)NCc1ccco1,11.5 µM
3,O=C(Cn1c(=O)oc2ccccc21)NCc1cccs1,21.7 µM
4,O=C(Cn1c(=O)oc2cc([N+](=O)[O-])ccc21)NCc1cccs1,18.8 µM
5,NNC(=O)c1ccncc1 [ISONIAZID],45.6 µM
6,O=C(Cn1c(=O)oc2ccccc21)Nc1nc2ccccc2s1,38.4 µM
7,O=C(Cn1c(=O)oc2cc(Cl)ccc21)Nc1nc2ccccc2s1,34.7 µM
8,O=C(Cn1c(=O)oc2cc([N+](=O)[O-])ccc21)Nc1nc2ccc([N+](=O)[O-])cc2s1,15 µM
9,O=C(Cn1c(=O)oc2cc([N+](=O)[O-])ccc21)Nc1ncc([N+](=O)[O-])s1,17.1 µM
10,CC[C@@H](CO)NCCN[C@@H](CC)CO [ETHAMBUTOL],24.5 µM
11,CO[C@H]1/C=C/O[C@@]2(C)Oc3c(C)c(O)c4c(O)c(c(/C=N/N5CCN(C)CC5)c(O)c4c3C2=O)NC(=O)/C(C)=C\C=C\[C@H](C)[C@H](O)[C@@H](C)[C@@H](O)[C@@H](C)[C@H](OC(C)=O)[C@@H]1C [RIFAMPIN],30.4 µM
